Source: PubChem (The Scripps Research Institute Molecular Screening Center)
Sampled rows, rich in hits. Any-hit rate of the full collection: about 2.1%.
PKA-R1A act: activates the PKA-R1A holoenzyme complex. activation, % at 11.4 µM. PKA-R1A dissociation, Cy5-IP20 fluorescence polarization; scaled: DMSO 0%, 113 µM cGMP 100%. P00514+P68181. AID 504707. 340,000 tested, 0.083% active;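 active = percent activation above the mean of all tested compounds plus 3 SD, cut at about 19% in these data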;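 note: higher means more PKAc released from R1A so a rise in polarization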
IMP-1 inhibitor: inhibitors of Pseudomonas aeruginosa IMP-1 metallo-beta-lactamase. 290,000 tested, 0.45% active. inhibition, % at 5.6 µM. purified IMP-1, nitrocefin hydrolysis, epi-absorbance fluorescence;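 active = inhibition above the mean plus 3 SD of all compounds in the same screening run, cut at about 4.5% in these data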;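 note: 0% = IMP-1 with DMSO and 100% = DMSO wells lacking enzyme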
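System: Purified recombinant IMP-1 metallo-beta-lactamase enzyme | Measured by: Fluorescence quenching readout, ex 480/em 530 nm | Replication: Singlicate | Incubation: 15 min preincubation plus 25 min reaction at 25 °C | Evaluation: Percent inhibition from optical density relative to buffer-blank wells | Benchmarks: DMSO with and without IMP-1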
MsrA inhibitor: inhibitors of bovine MsrA | purified bovine MsrA, absorbance read-out | 360,000 tested, 0.75% active | inhibition, % at 15.5 µM; in the data active = inhibition above about 4.5%;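 note: 0% = vehicle wells with enzyme and 100% = reference inhibitor wells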
VIM-2 inhibitor: inhibitors of Pseudomonas aeruginosa VIM-2 metallo-beta-lactamase. purified VIM-2, nitrocefin hydrolysis, epi-absorbance fluorescence. AID 1527. inhibition, % at 5.6 µM. 290,000 tested, 0.89% active;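 active = inhibition above the mean of all tested compounds plus 3 SD, cutoff set per screening run, cut at about 7.5% in these data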;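 note: red hydrolysis product quenches plate fluorescence so inhibitors raise well fluorescence; 0% = enzyme with DMSO and 100% = DMSO without enzyme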
MsrA act: activates bovine MsrA enzyme; purified bovine MsrA, absorbance read-out; activation, % at 10.6 µM; 360,000 tested, 0.3% active; AID 602163; in the data active = activation above about 7.5%;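 note: 0% = vehicle and 100% = reference activator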
PKA-R2B activ: PKA-R2B complex activation. PKA-R2B holoenzyme dissociation, Cy5-IP20 fluorescence polarization; R2B truncated from residue 108, S112A mutant; 0% DMSO only, 100% 113 µM cGMP. activation, % at 11.4 µM. 340,000 tested, 0.079% active;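 active = activation above a cutoff set at the mean over all compounds plus 3 SD, cut at about 18% in these data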;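 note: higher means more holoenzyme dissociation and a rise in polarization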
Target sequence (P31323 whole entry, looked up, other chains not shown, the tested form may be a part): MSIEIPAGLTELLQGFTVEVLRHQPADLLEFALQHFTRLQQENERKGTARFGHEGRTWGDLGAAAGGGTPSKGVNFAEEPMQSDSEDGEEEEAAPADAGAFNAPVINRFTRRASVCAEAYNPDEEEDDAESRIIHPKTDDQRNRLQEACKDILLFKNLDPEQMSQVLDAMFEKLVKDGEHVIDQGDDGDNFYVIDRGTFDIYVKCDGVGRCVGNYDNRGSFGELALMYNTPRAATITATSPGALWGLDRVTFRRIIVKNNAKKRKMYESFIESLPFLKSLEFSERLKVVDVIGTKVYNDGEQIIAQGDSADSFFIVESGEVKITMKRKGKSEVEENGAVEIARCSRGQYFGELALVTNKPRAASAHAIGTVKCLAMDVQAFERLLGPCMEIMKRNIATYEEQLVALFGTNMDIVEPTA
Starred values were filed as active, the others as inactive; nt = no result shown.

SMILES	PKA-R1A act	IMP-1 inhibitor	MsrA inhibitor	VIM-2 inhibitor	MsrA act	PKA-R2B activ
CN(C)CCCN1C(=O)c2cccc3cccc(c23)C1=O	-4.6	-4.1	0.6	7.8*	-2.4	5.1
Cc1cccc(NC(=O)CN2C(=O)NC(C)(c3ccc4c(c3)OCO4)C2=O)c1 (stereo unspecified)	-10.4	-0.9	-0.3	0.7	-3.1	-0.7
O=C(O)c1ccccc1C(=O)NCCc1c(C(=O)O)[nH]c2ccc(Cl)cc12	3.2	-3.4	-0.3	10.1*	-1.1	-4.9
N#CC1C(=O)c2ccccc2C1c1ccccc1 (stereo unspecified)	4.6	nt	-0.9	nt	-1.0	-12.8
CCOC(=O)N(C)c1c(CC)nc2c(OCCC3CCCCC3)cccn12	nt	nt	0.6	nt	-0.2	nt
CN(C(=O)c1cccc(NC(=O)Cc2ccc(NC(=O)C3CCN(C(=O)C4CCCC4)CC3)cc2)c1)C1CC1	0.4	nt	-0.4	nt	-1.4	-4.9
Cc1ccc(Nc2cc(C)nn2-c2nc(C)cc(C)n2)cc1	-4.7	-7.3	0.1	7.8*	-0.4	1.8
CC(C)Oc1ccc(-c2cc(C(=O)NCCN3CCOCC3)c3ccccc3n2)cc1	-5.5	-1.8	4.6*	-1.6	1.0	3.8
N#Cc1cc2cc3c(cc2nc1N1CCOCC1)OCO3	-2.1	4.5*	-1.2	-0.8	-1.9	6.3
CCc1ccc(NC(=O)CS(=O)CC(=O)Nc2ccc(N3CCOCC3)cc2)cc1 (stereo unspecified)	5.2	36.2*	0.1	-1.0	-0.8	-2.3
Cc1cc(NC(=O)COC(=O)C2CC(=O)N(c3ccc(Cl)cc3)C2)no1 (stereo unspecified)	-4.5	-2.7	-1.1	-1.9	-3.5	1.0
CC(C)CC1NC(=O)c2ccccc2-n2c1nc1ccccc1c2=O (stereo unspecified)	nt	nt	0.5	nt	nt	nt
CCc1cc(=O)oc2cc(OCC(=O)NCCCn3ccnc3)ccc12	-7.3	-2.1	2.7	10.9*	-10.5	-6.4
Cc1nnc(N/N=C/c2ccccc2C(F)(F)F)n1N	1.3	-3.8	-1.0	-3.0	4.8	-1.6
C[C@@H]1CN([C@H](C)CO)C(=O)CCCn2cc(nn2)CO[C@H]1CN(C)S(=O)(=O)c1ccc(Cl)cc1	nt	nt	0.2	nt	nt	nt
COCCN(C(=O)c1ccc(-c2ccc(Cl)cc2)o1)c1c(N)n(CC(C)C)c(=O)[nH]c1=O	-0.6	nt	2.6	nt	-1.1	2.6
N#CC1=C(N)Oc2n[nH]c(-c3cccs3)c2C1c1cccs1 (stereo unspecified)	10.7	3.2	0.3	8.2*	-2.8	-0.7
Cc1c(OCc2nn[nH]n2)ccc2c3c(c(=O)oc12)CCCC3	-16.8	-4.1	0.9	7.8*	-3.2	12.6
CC(C)Oc1cccc(C(=O)Nc2ccc(N3CCN(C)CC3)cc2)c1	-2.0	-0.5	0.1	12.0*	1.4	-4.9
CC(=O)Oc1cccc(C2C3=C(CC(C)(C)CC3=O)Nc3ccccc3N2C(C)=O)c1 (stereo unspecified)	-2.4	-2.1	3.3	-1.1	-5.8	-15.6
COc1ccc(-c2cc(-c3cc(F)ccc3O)[nH]n2)cc1OC	-20.9	5.2*	2.0	-3.5	-3.5	-17.5
Cc1nc2ccccc2c2oc(C(=O)NCCN3CCCCC3C)cc12 (stereo unspecified)	-9.2	-3.3	-0.3	10.6*	-3.0	-1.1
CCCOc1ccccc1NC(=O)/C=C/c1ccc(OC)c(S(=O)(=O)N2CCOCC2)c1	-1.8	nt	0.1	nt	-4.9	1.1
COC(=O)C1(CCSC)NC(c2ccc(O)cc2)C2C(=O)N(c3ccc(F)cc3)C(=O)C21 (stereo unspecified)	8.7	-0.8	0.3	-1.3	-1.9	-7.1
CSc1ccc(/C=C/C(=O)OCC(=O)NCC2CCCO2)cc1 (stereo unspecified)	2.8	nt	2.7	nt	-6.1	-15.6
SMILES	PKA-R1A act	IMP-1 inhibitor	MsrA inhibitor	VIM-2 inhibitor	MsrA act	PKA-R2B activ
CC(C)Nc1nc(Cl)nc(N(C#N)CN2C(=O)c3ccccc3S2(=O)=O)n1	1.6	6.9*	-1.4	3.5	-1.6	2.8
NC(=S)Nc1ccc(S(=O)(=O)c2ccc(NC(N)=S)cc2)cc1	1.8	10.6*	1.3	-4.5	-0.9	-6.1
Nc1[nH]c(C(=O)c2ccc(Br)cc2)c(-c2ccc3ccccc3c2)c1C(=O)NCCc1c[nH]c2ccccc12	nt	nt	1.4	nt	nt	nt
Cc1oc2c(C)c3oc(=O)c(CCC(=O)O)c(C)c3cc2c1-c1ccccc1	5.6	0.1	0.2	6.8	-4.2	6.4
O=S1(=O)N=C(N(CCO)/N=C/c2ccc(Br)cc2)c2ccccc21	4.8	-6.0	0.4	-2.9	-4.2	-0.9
C=CCOCCN1C(=O)C2C(c3ccccc3)C=CC(c3ccccc3)C2C1=O (stereo unspecified)	-6.3	15.1*	-0.8	-0.1	0.7	1.4
Cc1cc2nc3c(=O)n(CCc4ccccc4)c(=O)[nH]c3nc2cc1N	-14.4	3.0	0.3	5.1	-7.5	-5.5
CC1CCC2(CC1)NC(=O)N(CC(=O)N1c3ccccc3CC1C)C2=O (stereo unspecified)	-11.2	nt	-1.1	nt	-1.4	-1.9
C=CCN(C(=O)c1cccc(S(=O)(=O)N2CCN(C)CC2)c1)c1nc(-c2ccccc2)cs1	4.4	-2.9	-0.5	-0.9	-2.3	-8.5
CCOc1ccc(NC(=O)CN2C(=O)c3cccc4cccc2c34)cc1	nt	nt	0.3	nt	nt	nt
O=c1nc2c(O)cccn2c2c1c(=O)[nH]c1ccccc12	-3.5	8.3*	2.6	5.3	-3.5	-2.2
CC(C)c1nn2c(=O)cc(CSc3ccccc3NC(=O)c3ccccc3F)nc2s1	4.0	-2.4	1.2	4.7	-9.8	7.0
O=c1c2ccccc2ncn1-c1cccc(Cl)c1	-1.2	35.6*	0.3	4.9	-3.8	5.7
Cc1cc(C)n(Cc2ccc(F)cc2)c(=O)c1C#N	9.2	-0.7	nt	-0.4	-1.5	-4.6
CCNc1nc(C)nc2c1oc1ccccc12	-11.6	-1.5	-0.1	4.0	-3.2	-2.2
CC(C)CC1=C/C(=C/c2ccc(-c3ccccc3)o2)C(=O)O1	-8.1	4.9*	1.5	-2.8	-6.9	-6.7
CC1CCN(C2(O)C(=O)Nc3ccc(Cl)cc32)CC1 (stereo unspecified)	-4.1	-1.8	-0.8	0.2	-2.6	8.1
N#Cc1c2c(c(NCc3cccnc3)n3c1nc1ccccc13)CCC2	4.7	-5.0	0.0	11.8*	-5.1	-9.7
CC(C)=CCC[C@H](C)C[C@@H]1CC2=C(C(=O)OC(C)(C)O2)[C@H](c2ccc(F)cc2)O1	nt	nt	-0.5	nt	0.5	nt
c1cn2cc(CSC3CCCCC3)nc2s1	-18.1	-2.5	0.5	9.1*	1.2	-11.4
O=C(COc1ccc2c3c(c(=O)oc2c1)CCCC3)NCCN1CCOCC1	-4.9	-2.3	nt	12.1*	-2.5	4.2
COC(=O)C1=C(C)N(Cc2cccc(C(F)(F)F)c2)C(=NCc2ccc(OC)cc2)NC1c1ccc(Cl)cc1 (stereo unspecified)	nt	nt	-0.7	nt	nt	nt
Cc1ccc2ccc3cccnc3c2n1	-13.0	-26.6	-0.6	9.5*	-3.8	0.0
O=C(CSc1nnnn1-c1ccccc1)NC(=O)Nc1ccc2c(c1)OCCO2	-3.2	5.6*	-1.2	1.1	-4.4	-4.7
